SENP1 inh – SENP1 (human) catalytic domain inhibition. recombinant SENP1 catalytic domain, CyPet-SUMO1-YPet FRET cleavage. inhibition, % at 10 µM. actives 0.21% (n = 360,000);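 active = inhibition at least 30% at 10 µM, raw YFP signal under a set limit, fluorescence ratio 0.5 to 1.5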;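 note: 0% = enzyme with DMSO and 100% = no enzyme wells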
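Compound: 10 µM single point, 0.5% DMSO; Test system: hSENP1 catalytic domain, recombinant; Timing: 50 min reaction at room temperature; Technique: FRET, CFP and YFP emission; Control set: no-enzyme wells low, DMSO-plus-enzyme wells high control.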
FAS-TE inh – blocks the thioesterase domain of human fatty acid synthase; recombinant FAS-TE, OMFH fluorogenic substrate, fluorescence endpoint; inhibition, % at 15 µM; actives 0.67% (n = 360,000); AID 602261;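 active = compounds whose normalised, plate-corrected inhibition of enzyme fluorescence in the single-dose primary screen is 50% or more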;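 note: 0% = DMSO with enzyme and 100% = substrate without enzyme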
ADAM17 inh – inhibits human ADAM17 | recombinant ADAM17, EDANS/DABCYL FRET peptide cleavage | inhibition, % at 6.95 µM | actives 0.83% (n = 370,000);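 active = inhibition above the mean of compounds lying between control limits plus 3 SD, set per campaign, cut at about 8.5% in these data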;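 note: 0% = DMSO-only wells as the low control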
ADAM10 inh – inhibits human ADAM10; recombinant ADAM10, EDANS/DABCYL FRET peptide cleavage, 3 h; inhibition, % at 7 µM; AID 720582; actives 0.62% (n = 370,000);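 active = inhibition above a per-campaign cutoff equal to the mean of compounds falling between control-based bounds plus 3 SD, cut at about 20% in these data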;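 note: 0% = DMSO wells while the 100% control is not disclosed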
Target sequence (O14672 214-748 limits assumed): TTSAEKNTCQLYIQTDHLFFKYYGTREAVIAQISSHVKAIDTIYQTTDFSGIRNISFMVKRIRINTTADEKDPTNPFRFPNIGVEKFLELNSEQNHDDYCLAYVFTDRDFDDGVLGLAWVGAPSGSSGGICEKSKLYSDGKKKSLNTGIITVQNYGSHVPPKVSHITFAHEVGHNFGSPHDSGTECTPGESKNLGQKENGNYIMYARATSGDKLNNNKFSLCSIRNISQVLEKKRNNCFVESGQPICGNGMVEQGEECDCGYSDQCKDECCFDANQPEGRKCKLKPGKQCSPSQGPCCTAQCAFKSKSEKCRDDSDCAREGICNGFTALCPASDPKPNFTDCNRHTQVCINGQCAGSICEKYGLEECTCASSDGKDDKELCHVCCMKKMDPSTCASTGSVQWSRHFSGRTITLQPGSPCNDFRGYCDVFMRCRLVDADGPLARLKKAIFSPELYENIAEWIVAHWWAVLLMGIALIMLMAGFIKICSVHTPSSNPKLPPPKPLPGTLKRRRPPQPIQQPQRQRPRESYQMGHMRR
ADAM10 confirm – confirmation of inhibitors of human ADAM10 | shares compounds with ADAM10 inh | ADAM10 QFRET peptide cleavage, EDANS fluorescence | inhibition, % at 6.95 µM | actives 1% (n = 2,100) | AID 743208;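 active = inhibition above about 20% chosen separately for each screening run, limit read from the data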;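 note: 0% = DMSO wells and 100% = marimastat wells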
ADAM17 ctr – inhibits human ADAM17 in ADAM10 exosite counter-screen; shares compounds with ADAM10 inh; ADAM17 QFRET peptide cleavage, EDANS fluorescence; inhibition, % at 6.95 µM; actives 0.5% (n = 2,100); AID 743214;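 active = mean triplicate inhibition above the solvent-only control wells' mean plus 3 SD, cut at about 12% in these data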;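 note: 0% = DMSO wells and 100% = marimastat wells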
ADAM10 ctr – counter-screen for ADAM17 exosite inhibitors: inhibitors of human ADAM10; AID 743256; recombinant ADAM10, EDANS/DABCYL FRET peptide cleavage, 3 h; inhibition, % at 6.95 µM; shares compounds with ADAM17 inh; actives 47% (n = 2,900);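 active = mean inhibition over the triplicate runs exceeds the activity threshold set in the earlier primary screen, cut at about 20% in these data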;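 note: 0% = DMSO wells and 100% = marimastat wells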
ADAM17 confirm – human ADAM17 inhibition, confirmation; shares compounds with ADAM17 inh; recombinant ADAM17, EDANS/DABCYL QFRET peptide cleavage; AID 743257; inhibition, % at 6.95 µM; actives 65% (n = 2,900);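 active = mean inhibition across replicates above the hit cutoff set in the primary screen, cut at about 8.5% in these data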;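 note: 0% = DMSO wells and 100% = marimastat wells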
* hit, by the source's call; x = not tested or not shown. Most compounds without a hit are left out; they make up all but 1.9% or so of the library.

SMILES	SENP1 inh	FAS-TE inh	ADAM17 inh	ADAM10 inh	ADAM10 confirm	ADAM17 ctr	ADAM10 ctr	ADAM17 confirm
O=C(Cc1cccc2ccccc12)Nc1ccc(OC(F)F)c(Cl)c1	2	37	9.9*	23*	6	2	30*	20*
CC(=O)N1CCc2c1cccc2S(=O)(=O)NC(CC(C)C)C(=O)Nc1ccccc1C (configuration not stated)	x	x	-3	4	x	x	x	x
C=C(C)COc1ccc(-c2[nH]ncc2-c2ccccc2)c(O)c1	2	-41	11*	24*	7	3	34*	17*
C=CC(=O)NC1CCCCN(C(C)C)C1=O (configuration not stated)	x	x	-3	5	x	x	x	x
O=[N+]([O-])c1cccnc1N1CCC(c2cc(-c3ccc(Cl)cc3)n[nH]2)CC1	1	30	13*	30*	13	3	40*	19*
CCCC1CCC2(CCCN2CCOC(=S)NCc2cccc(C)c2)CC1 (configuration not stated)	x	x	-4	-1	x	x	x	x
COc1ccc(C(=O)NC(=S)Nc2ccc(Cc3ccncc3)cc2)cc1	0	11	9.0*	36*	3	1	23*	11*
O/N=C/c1cc(Br)ccc1OCc1cccc(F)c1	0	-12	11*	28*	4	1	18	9.5*
Cc1nn(-c2ccccc2)c2sc(C(=O)NCC3CCCO3)cc12 (configuration not stated)	x	x	-26	-102	x	x	x	x
COc1ccc([C@@H]2[C@@H]3C(=O)N(C(C)(C)C)C(=O)[C@@H]3[C@]3(Cc4ccccc4)C(=O)N(c4ccc(Br)cc4)C(=O)N23)cc1	0	11	x	x	x	x	x	x
CCCOc1ccc(N2C(=O)CC(S/C(N)=N/N=C(\C)c3cccs3)C2=O)cc1 (configuration not stated)	2	0	-4	14	x	x	x	x
COc1ccc(Cl)cc1-c1n[nH]c(=S)n1C1CCCCC1	-1	2	8.7*	29*	0	0	34*	21*
Cc1ccc(-n2c(SCC(=O)N/N=C/c3c(C)nn(-c4ccccc4)c3C)nc3ccccc3c2=O)cc1	1	-1	4	15	x	x	x	x
COc1ccc(S(=O)(=O)N2CCC(c3cc(-c4cccc5ccccc45)n[nH]3)CC2)cc1	-2	33	11*	25*	18	5	6	9.1*
O=C(CSc1nc2ccccc2s1)NNC(=S)Nc1ccc(Br)cc1	2	-4	13*	21*	3	1	12	7
Nc1nc(-c2ccc(Cl)cc2)c(S(=O)(=O)c2ccccc2)s1	2	14	8	20*	0	0	x	x
O=C(CCC(=O)NNC(=O)c1ccc([N+](=O)[O-])cc1)NCc1ccccc1	-1	4	-1	-7	x	x	x	x
COc1ccccc1-c1cc(N)n(S(=O)(=O)c2cccc3nsnc23)n1	1	2	4	23*	2	-1	x	x
C=CC[C@@H](CC(=O)OC(C)(C)C)C(=O)OC[C@@H]1CCCN1C(=O)[C@@H](CC=C)CC(=O)N[C@@H](CO)Cc1ccccc1	1	1	-3	-6	x	x	x	x
CC(=O)c1ccc(NC(=O)NC2CCCCN(Cc3cccc(Cl)c3)C2=O)cc1 (configuration not stated)	x	x	7	11	x	x	x	x
CC(C)C[C@@H](COCc1ccc(C(F)(F)F)cc1)N1CCN(C(=O)c2ccc(C(F)(F)F)cc2)CCC1=O	-2	26	7	16	x	x	x	x
C#CCN1CC(N(C)CCOC(=O)c2ccc(OC)c(OC)c2)CS1(=O)=O (configuration not stated)	x	x	-7	-6	x	x	x	x
COc1cc(NC(=O)c2ccccc2)c(C)cc1NC(=O)CSc1nnc(-c2ccccc2F)n1-c1ccc(C)cc1	x	x	12*	26*	12	3	31*	18*
O=C(O)CCN1C(=O)/C(=C/c2ccc(F)cc2F)SC1=S	x	x	-1	-1	x	x	x	x
C=CCC[C@H](Cc1ccc(F)cc1)C(=O)OC[C@H](Cc1c[nH]c2ccccc12)NC(=O)[C@@H](CC=C)CC(=O)N(CCO)Cc1ccccc1	0	27	14*	27*	9	3	40*	20*
SMILES	SENP1 inh	FAS-TE inh	ADAM17 inh	ADAM10 inh	ADAM10 confirm	ADAM17 ctr	ADAM10 ctr	ADAM17 confirm
CCOC(=O)C1=CN(Cc2cccc(F)c2)S(=O)(=O)NC1c1ccc(Br)cc1F (configuration not stated)	2	27	9.6*	21*	3	1	24*	15*
COC(=O)[C@H](CC(C)C)N1Cc2nnn(Cc3ccccc3)c2-c2ccccc2S1(=O)=O	x	x	5	8	x	x	x	x
CCN(CC)CC(O)COC(c1ccccc1)c1ccccc1 (configuration not stated)	1	-4	-8	-11	x	x	x	x
COc1cc2c3c(c1)C1(C(=O)N3C(C)(C)C=C2C)C(C#N)=C(N)Oc2cc(O)ccc21 (configuration not stated)	-2	17	2	15	x	x	x	x
O=C(CCCOC(=O)c1cccnc1Cl)c1ccc(Br)cc1	1	22	0	-6	x	x	x	x
CCOc1ccc(C(Nc2cccnc2)c2cc(Cl)c3cccnc3c2O)cc1 (configuration not stated)	1	-4	15*	22*	45*	15*	49*	28*
CC(C)Oc1ccc(CNC(=O)CC(c2ccccc2)c2cc(Cl)ccc2O)cc1 (configuration not stated)	0	23	16*	25*	8	3	33*	16*
C[C@@H]1O[C@@H](n2c3ccc(Cl)cc3c3ccc4c5cc(Cl)ccc5[nH]c4c32)[C@H](O)[C@H](O)[C@H]1O	x	x	-22	-69	x	x	x	x
C#Cc1ccc([C@@H]2C=C(C(=O)N3CCN(Cc4ccccc4)CC3)O[C@H](OCC)[C@H]2CCCO)cc1	1	-6	4	24*	3	1	x	x
